Screening results (PubChem)
Compounds with a hit are over-represented: about 4.6% of the library has one in this group of screens.
NALP1 yeast inh: blocks the NALP1 inflammasome reconstituted in yeast; inhibition, % at 10 µM; AID 2071; S. cerevisiae NALP1/ASC/caspase-1 growth, X-gal OD620, 72 h; 0.61% of 280,000 active; in the data active = inhibition mostly above about 24%, no sharp cut-off; inactive = mostly below about 32%
PolyA inh: inhibitors of polyadenylation in S. cerevisiae; S. cerevisiae SKY197-pL101 polyadenylation reporter, beta-gal luminescence; efflux-impaired pdr1/pdr3 knockout yeast; score 100 = 6 SD above DMSO; activity score, % at 12 µM; 0.02% of 300,000 active; AID 1875;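 active = lowest replicate activity score at least 50, where 100 means six control SD above control mean; inconclusive = lowest score under 50 but half or more replicates reach 50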;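 note: yeast exposed to compound for 9 h at 30 °C; higher score means more reporter readthrough which indicates perturbed polyadenylation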
ALR inh: inhibitors of human sulfhydryl oxidase ALR. inhibition, % (no concentration beside the values). 3.8% of 290,000 active. P55789. purified ALR, DTT oxidation, H2O2 HRP-luminol luminescence;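 active = mean replicate inhibition above about 79%, with every replicate also reaching it, limit read from the data; inconclusive = only one of the two criteria met; inactive = mean below limit and not every replicate reaching it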
Target sequence (P55789 whole entry, looked up): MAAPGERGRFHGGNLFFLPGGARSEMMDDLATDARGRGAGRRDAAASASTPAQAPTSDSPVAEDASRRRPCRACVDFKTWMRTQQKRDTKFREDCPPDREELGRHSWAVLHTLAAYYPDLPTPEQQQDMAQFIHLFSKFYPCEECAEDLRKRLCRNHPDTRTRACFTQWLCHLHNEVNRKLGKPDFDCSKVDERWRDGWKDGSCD
NALP3 yeast inh: NALP3 inhibition in yeast; Yeast reconstituted NLRP3/ASC/caspase-1, beta-gal luminescence, 24 h; inhibition, % at 10 µM; 0.39% of 330,000 active; AID 2825;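 active = inhibition of 50% or more; inactive = inhibition below 50%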;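 note: plate controls were induced DMSO wells for no effect and uninduced yeast grown without galactose for full effect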
Pemphigus Ab inh: blocks pemphigus antibody binding to human desmoglein-3 | DSG3-coupled beads, scFv-anti-DSG3-GFP binding, flow cytometry; stronger effect = lower value | P32926 | binding (percent of control), % at 10 µM | AID 588358 | 0.48% of 310,000 active;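 active = binding more than 3 SD below its plate's average and above zero; inconclusive = below that plate limit but binding exactly zero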;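 note: hits lower antibody fragment binding to DSG3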
Arr AP2 block: inhibitors of human beta-arrestin and AP2 interaction. FITC-arrestin peptide / GST-AP2 beads, flow cytometry; AP2 beta2 appendage carries R879A mutation. inhibition, % at 10 µM. 0.31% of 340,000 active;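 active = inhibition above a set limit, near 3 SD of compounds lacking own fluorescence, cut at about 54% in these data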;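 note: plate controls were DMSO wells for no effect and 5 µM unlabelled arrestin peptide for full effect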
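System: GST-AP2 R879A bound to glutathione beads, E. coli-expressed. Also added: 50 nM FITC-arrestin peptide. Schedule: compound with beads 12 min RT, then probe 1 h RT. Signal: bead flow cytometry, FITC channel. Read-out basis: percent response.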
Numbers without * were called inactive; ? = inconclusive; / = no result given.

SMILES	NALP1 yeast inh	PolyA inh	ALR inh	NALP3 yeast inh	Pemphigus Ab inh	Arr AP2 block
CCN(CC)C(=O)CSc1nc(O)cc(=O)n1C	7.7	7.8	72.7	-6.3	101.1	-6.3
COCCn1c(=S)[nH]c2cc(C(=O)NCC3CCCO3)ccc2c1=O (configuration not stated)	19.0	21.6	98.3*	-2.7	102.8	14.7
Cc1cc(Br)ccc1NC(=O)CN(C)C(=O)c1cc([N+](=O)[O-])ccc1N1CCOCC1	/	16.0	-11.6	4.5	110.6	1.2
COc1cc(/C=N/NC(=O)c2cc(C)oc2C)ccc1O	0.7	-10.3	98.6*	-25.0	104.2	-5.2
COc1cc(C(=O)NCC(c2cccnc2)N2CCN(c3ccc(F)cc3)CC2)cc(OC)c1OC (configuration not stated)	-10.0	/	54.7	-3.4	85.1	8.2
O=C(O)c1cccc2c3c([nH]c12)CCCC3	0.9	-8.9	86.6*	17.8	98.3	-4.7
CSCc1c(C(=O)Nc2ccccc2N2CCOCC2)oc2ccccc12	/	/	-5.3	14.0	94.8	16.3
CC(C)c1ccc(NC2CCCN(C(=O)c3cnn(C(C)C)c3)C2)cc1 (configuration not stated)	2.1	5.5	/	4.4	108.4	40.3
N#Cc1cnc(SCCc2ccccc2)nc1N	-22.6	1.0	-1.8	8.9	/	-2.4
Cn1cnnc1SCC(=O)NC1CCCN(Cc2ccccc2F)C1 (configuration not stated)	3.1	-9.5	-1.5	7.9	77.3	-4.3
COCCCNC(=O)c1ccc2nc(Cc3ccc(OC)cc3)oc2c1	25.1*	-10.4	/	14.6	96.5	5.4
O=C(NCc1ccc2c(c1)OCO2)c1c(Cl)cccc1Cl	10.4	6.3	1.5	35.1	110.2	11.5
O=C(CSc1nc2nn(-c3ccccc3)c(=O)c-2c2n1CCCCC2)c1ccc(O)c(O)c1	/	/	91.6*	14.9	112.2	4.7
CCN(CC)c1ccc(/C=N/NC(=O)c2c(Cl)cnn2C)c(O)c1	7.5	-9.9	98.7*	18.0	/	8.7
CCN(CC(=O)Nc1ccc(NC(C)=O)cc1)C(=O)c1ccccc1SCc1c(C)noc1C	/	0.3	-0.9	11.6	98.8	2.2
CCC(=O)N1CCc2cc(S(=O)(=O)NCCC(=O)Nc3cc(C)cc(C)c3)ccc21	11.3	20.0	-0.9	15.2	/	21.7
Cc1nc2c(Br)c3nc(C(F)(F)F)[nH]c3c(Br)c2[nH]1	48.1*	11.6	-13.9	7.1	104.8	-1.2
CN(Cc1cnn(Cc2ccccc2)c1)C(=O)CN=C1NS(=O)(=O)c2ccccc21	/	/	1.3	-2.4	/	-3.1
O=C(/C=C/c1ccc(O)cc1)c1ccccc1	14.9	-27.0	99.4*	5.0	99.4	18.9
COc1cc(/C=N/NS(=O)(=O)c2ccc(Br)cc2)ccc1O	-13.9	11.2	99.2*	-9.8	115.0	-7.4
Cc1ccc(NC(=O)COC(=O)c2ccc(CN3CCCC3=O)cc2)c(Cl)c1	/	/	-2.5	14.3	102.5	-0.9
CCN(CCN(C)C)C(=O)Cn1ncc2c1-c1cc(C)ccc1OC2	41.4*	-21.0	-10.0	0.4	98.3	16.8
CCOC(=O)c1c(C)[nH]c(C(=O)C(C)OC(=O)c2oc3ccccc3c2COC)c1C (configuration not stated)	2.0	3.5	5.6	12.1	106.6	-5.1
C/C(=N\Nc1ccccn1)c1ccc(Br)s1	/	-8.0	98.7*	-60.9	109.7	-2.1
COc1ccccc1NC(=O)CSc1sc2c(O)cc(=O)[nH]c2c1C#N	14.2	-7.9	94.5*	18.4	93.9	-18.1
SMILES	NALP1 yeast inh	PolyA inh	ALR inh	NALP3 yeast inh	Pemphigus Ab inh	Arr AP2 block
CC(C)/C(=N\NS(=O)(=O)c1ccc(Br)cc1)c1cccs1	-1.8	-12.9	79.8*	-20.0	103.8	21.0
Cc1ccc(C(=O)c2c3ccc([N+](=O)[O-])cc3[n+]([O-])n2CCCN)cc1	/	9.8	-24.0	37.7	101.0	4.8
Cn1c(O)c(N=NC(=O)c2ccccc2O)c2ccccc21	-8.9	-26.7	-4.5	40.2	104.7	25.1
CCOc1ccc(S(=O)(=O)NCCC(=O)N(CC)CC(=O)Nc2c(F)cccc2F)cc1	/	2.4	-1.3	4.6	107.0	-2.0
CCN(CC)c1ccc(/C=N/NC(=O)c2cccc(S(=O)(=O)N3CCOCC3)c2)c(O)c1	-16.6	1.4	/	6.9	/	6.0
O=CC(=Cc1ccccc1)c1ccccc1	/	/	/	/	109.5	/
Clc1ccc2c(N/N=C/c3cccc(Br)c3)ccnc2c1	47.2*	-29.2	-14.4	/	111.5	27.3
O=C(NC1=NCCS1)c1sc2cc(F)ccc2c1Cl	39.5	-18.3	98.9*	35.0	114.0	2.8
O=S(=O)(Nc1ccc(N2CCCCC2)cc1)c1ccc(F)c(F)c1	27.5	-0.2	98.7*	22.1	97.7	5.7
Cc1c(/C=N/NC(=O)CNc2ccccc2)c2ccccn2c1C(=O)c1ccc(Cl)cc1	21.0	2.0	-1.7	10.7	111.8	13.2
O=C(CN1C(=O)NC2(CCCC2)C1=O)OCCOc1ccc(Br)cc1	/	0.4	-1.4	12.9	102.0	-2.5
Cc1ccc2c(c1)C(=O)N(CCCCO)C2=O	11.8	3.2	-3.0	12.0	69.4*	-2.0
Cc1nc2cc(NC(=O)NCCCO)ccc2o1	29.1*	9.9	-26.7	3.6	/	29.8
COc1ccc(-c2cn[nH]c2N)c(OC)c1	9.5	11.2	99.0*	5.0	96.8	1.2
O=C(NCc1ccco1)c1cc(-c2ccccc2)c(N2CCOCC2)s1	10.8	3.4	86.6*	-10.1	102.1	-2.1
Cc1ccc(NC2=C(NC(=O)c3ccccc3)C(=O)c3ccccc3C2=O)cc1Cl	64.6*	-3.5	-20.0	49.0	121.7	25.0
COc1ccc(C2C3=C(N=C4SCC(=O)N42)c2ccccc2CC3)cc1 (configuration not stated)	38.4*	8.0	-11.1	8.2	102.6	3.2
CC(C)(C)c1ccc(OCCNC(=S)Nc2ccccc2)cc1	29.9*	-29.4	/	10.2	/	-3.8
C/C=C\C(=O)Nc1cccc(C2=NOC3(C2)C[C@@H](C(N)=O)N(C(=O)C2(C)CC2)C3)c1 (some centres not stated)	-0.7	11.3	/	2.5	112.3	2.9
CCOC(=O)c1cnc2c(N=Nc3cccc(Cl)c3)c(N)nn2c1N	83.5*	/	/	/	/	/
Cc1cc(C(=O)N/N=C/c2ccncc2)c(C)o1	-47.3	-1.9	-3.3	16.2	/	-4.6
Cc1ccc(C)c(-c2nc3cc(N)ccc3o2)c1	21.1	-3.2	98.9*	12.9	100.5	10.6
COc1ccc(/C=N/NC(=O)c2ccc(N3CCCC3=O)cc2)cc1	5.9	0.3	-7.9	20.3	98.3	-1.9
